Screens from PubChem BioAssay.
Hits are enriched below; roughly 3.7% of the tested compounds scored in any of these assays.
KCNQ1 inh: human KCNQ1 channel inhibition | CHO-K1 KCNQ1, FluxOR thallium flux fluorescence; stronger effect = higher value | AID 2642 | B-score at 10 µM | P51787 | actives 1.3% (n = 310,000);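 active = compounds whose thallium flux B-score, printed positive for inhibition, exceeds three library SD while starting fluorescence stays within three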;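 also: channel opened by potassium depolarization with thallium stimulus after 20 min compound exposure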
Target sequence (P51787 whole entry, looked up): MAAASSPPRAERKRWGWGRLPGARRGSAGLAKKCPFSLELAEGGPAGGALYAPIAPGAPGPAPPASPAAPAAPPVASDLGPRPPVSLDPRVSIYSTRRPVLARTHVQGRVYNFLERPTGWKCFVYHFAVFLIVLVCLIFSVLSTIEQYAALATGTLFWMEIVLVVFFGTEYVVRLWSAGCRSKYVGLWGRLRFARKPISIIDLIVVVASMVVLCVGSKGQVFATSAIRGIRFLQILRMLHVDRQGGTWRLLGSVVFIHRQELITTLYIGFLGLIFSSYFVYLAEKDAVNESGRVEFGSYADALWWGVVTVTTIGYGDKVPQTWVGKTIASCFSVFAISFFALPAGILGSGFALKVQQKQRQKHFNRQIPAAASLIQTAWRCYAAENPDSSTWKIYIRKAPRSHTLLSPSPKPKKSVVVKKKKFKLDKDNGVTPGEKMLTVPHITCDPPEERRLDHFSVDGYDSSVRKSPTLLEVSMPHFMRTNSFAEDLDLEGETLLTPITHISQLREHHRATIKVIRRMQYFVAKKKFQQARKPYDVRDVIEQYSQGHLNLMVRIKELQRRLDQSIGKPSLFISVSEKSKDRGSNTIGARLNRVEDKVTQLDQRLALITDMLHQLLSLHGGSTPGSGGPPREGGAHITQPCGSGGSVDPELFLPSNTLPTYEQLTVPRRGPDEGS
Kir21 block: blocks the mouse Kir2.1 inward-rectifier potassium channel. HEK293-Kir2.1, FluxOR thallium flux fluorescence; stronger effect = lower value. B-score at 10 µM. actives 0.85% (n = 310,000). AID 1672;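 active = fluorescence ratio B-score at or below minus 3 SD of library scores, with starting-brightness B-score within 2 SD, cut at about -4.2 in these data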;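 also: channel flux triggered by added potassium and thallium sulfate stimulus; B-score of peak minus minimum fluorescence over baseline after thallium stimulus; more negative B-score means stronger Kir2.1 block with less thallium influx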
KCNQ1 pot: human KCNQ1 channel potentiation or activation; P51787; CHO-K1 KCNQ1, thallium flux FluxOR fluorescence; stronger effect = higher value; B-score at 10 µM; actives 0.35% (n = 310,000); AID 2648;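 active = fluorescence ratio B-score, a plate-corrected score, at least three library SD, with initial intensity B-score within 5 SD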
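Medium – assay buffer, equal DMSO in all wells · Material – CHO-K1 cell line with stable KCNQ1 potassium channel expression · Signal – kinetic FluxOR thallium fluorescence, 10-s 1-Hz baseline, 110-s post-stimulus read · Compound – single concentration per compound, DMSO matched to controls · Schedule – 37 °C overnight plating, 90-min dark dye load, 20-min compound pretreatment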
KCNK3 inh: human KCNK3 channel inhibition, primary screen | actives 0.84% (n = 340,000) | O14649 | B-score at 10 µM | CHO-KCNK3 thallium flux, FluxOR fluorescence; stronger effect = lower value;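 active = B-score under library mean minus 4 SD, starting fluorescence ratio at most library mean plus 5 SD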;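 also: more negative B-score means stronger inhibition of thallium flux through KCNK3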
KCNK9 inh: blocks the human KCNK9 two-pore domain potassium channel; Q9NPC2; HEK293 KCNK9, FluxOR thallium flux fluorescence; stronger effect = lower value; B-score at 10 µM; actives 1.2% (n = 310,000); AID 488922;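 active = ratio B-score over 3 SD below the library mean, with starting fluorescence within 5 SD of its mean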;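 also: negative B-score means less thallium flux so channel inhibition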
hERG rescue: shields human hERG channel from block by proarrhythmic agents; Q12809; CHO-hERG, FluxOR thallium flux, dofetilide IC70 present; activation (rescue from dofetilide block), less the hit threshold, % at 10 µM; actives 0.51% (n = 310,000);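 active = activation above the mean of controls blocked by dofetilide plus 5 SD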;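 also: thallium influx through hERG after potassium depolarization seen as dye fluorescence rise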
KCNK9 inh conf: confirmation of human KCNK9 potassium channel inhibitors; shares compounds with KCNK9 inh; HEK293 KCNK9 cells, FluxOR thallium flux fluorescence; inhibition, % at 10 µM; actives 43% (n = 4,900);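 active = thallium signal inhibited by more than 5 SD of the compound-free buffer control wells, on both duplicate plates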;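 also: 0% = assay buffer control wells without compound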
Kir21 sel: selectivity of KCNK9 modulators against mouse Kir2.1. shares compounds with KCNK9 inh. Kir2.1 cells, FluxOR thallium flux fluorescence. inhibition, % at 10 µM. actives 4% (n = 4,900). AID 492993;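 active = thallium signal drop more than 5 SD beyond the mean of the no-compound control wells, seen in both duplicate plates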;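 also: signal is fluorescence rise after thallium addition divided by baseline fluorescence; plate controls were assay buffer only for no effect and full block by chlorpromazine control for full effect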
KCNK9 uninduced: second counter-screen for KCNK9 modulators: effect in non-induced cells | actives 40% (n = 4,900) | shares compounds with KCNK9 inh | non-induced KCNK9-HEK293, FluxOR thallium flux | inhibition, % at 10 µM;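 active = thallium signal drop beyond 5 SD of the untreated control mean, on both duplicate plates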;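 also: plate controls were buffer only IC0 wells for no effect and SID17386958 at its maximal inhibitory level for full effect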
KCNK3 confirm: confirmation of human KCNK3 two-pore domain potassium channel inhibitors. shares compounds with KCNK3 inh. CHO-KCNK3 thallium flux, FluxOR fluorescence; 0% buffer, 100% carvedilol maximal block. ratio percent of control, % at 10 µM. actives 99% (n = 2,400). AID 651638;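 active = ratio percent of control, averaged over triplicates, above buffer control mean plus 5 SD, cut at about 64% in these data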;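 also: ratio is the fluorescence rise from min to max over baseline after thallium stimulus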
KCNK3 noninduced: counter-screen for KCNK3 inhibitors: effect in non-induced cells. AID 651747. shares compounds with KCNK3 inh. non-induced KCNK3 parental cells, FluxOR thallium flux; stronger effect = lower value. actives 40% (n = 2,400). thallium flux ratio (lower = more inhibition) at 10 µM;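 active = thallium flux ratio, averaged over three wells, more than 5 SD below the buffer control mean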;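 also: host cells are CHO cells without KCNK3 induction; ratio is peak minus trough fluorescence over baseline then normalized to buffer controls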
Numbers without * were called inactive; i = inactive; x = no result given.

SMILES	KCNQ1 inh	Kir21 block	KCNQ1 pot	KCNK3 inh	KCNK9 inh	hERG rescue	KCNK9 inh conf	Kir21 sel	KCNK9 uninduced	KCNK3 confirm	KCNK3 noninduced
C=CCn1c(SCc2csc(C)n2)nc2sc3c(c2c1=O)CCCCC3	i	0.48	i	i	i	-17	x	x	x	x	x
N=c1c2c(-c3ccccc3)c(-c3ccccc3)n(Cc3ccco3)c2ncn1Cc1ccco1	11*	-9.8*	i	-14*	-8.7*	-38	54%*	46%*	31%*	110*	0.15*
CCC(C)c1ccc(NC(=S)N2CCN(C(=O)C3CCCO3)CC2)cc1 (centres undefined)	i	-0.05	i	i	i	-14	x	x	x	x	x
Cn1c(-c2ccccc2)cnc1NCc1ccc(-c2ccccc2)cc1	i	1.8	i	i	i	-13	x	x	x	x	x
COc1cc(O)cc2c1[C@@H]1Oc3c(ccc(O)c3CC=C(C)C)[C@@H]1CO2	i	-5.2*	i	i	-12*	-26	54%*	i	i	137*	0.12*
O=C1/C(=C/c2cccs2)Cc2ccccc21	i	1.1	i	i	i	-10	x	x	x	x	x
Cc1ccc(OCCCCN2CCc3ccccc3C2)c(C)c1	i	-0.31	i	i	i	-11	x	x	x	x	x
O=C(COc1ccccc1)N[C@@H]1c2ccccc2CC[C@@H]1O	x	x	x	i	x	x	x	x	x	x	x
O=C(C/C=N/OCc1ccc(F)cc1Cl)c1cnc(-c2ccccc2)s1	i	-0.43	i	i	i	-7	i	i	i	x	x
Cn1cccc1/C=C1\CCC/C(=C\c2cccn2C)C1=O	14*	-8.6	i	-12*	-9.6*	-36	78%*	60%*	i	0	i
CCOc1ccc(C(C)(C)C)cc1S(=O)(=O)n1nc(C)cc1C	6*	0.57	i	-8.8*	-9.6*	-3	54%*	i	38%*	113*	i
CC(C)CCN(C(=S)Nc1cccc(F)c1)C(C)c1cccs1 (centres undefined)	i	0.28	i	-14*	-10*	-14	50%*	i	50%*	119*	0.15*
O=C(Cc1cccs1)Nc1cccc(-c2nnc(-c3ccco3)o2)c1	i	0.02	i	-10*	-9.3*	-1	i	i	26%*	115*	i
COc1ccccc1OCC(=O)Nc1cccc(-c2nnc(-c3ccco3)o2)c1	i	0.72	i	-10*	-8.6*	-25	31%*	i	i	103*	i
CCN(CC)CCNC(=O)c1cccc(NC(=O)C(=O)c2ccccc2NC(C)=O)c1	i	-0.07	i	i	i	-10	x	x	x	x	x
COc1ccc(CCNC(=O)c2c([S-])n(-c3ccc(C)cc3)c3cccc[n+]23)cc1	i	0.18	i	i	i	-24	i	i	i	x	x
COc1cccc(-c2nn(C)c3sc(C(=O)NCc4ccc5c(c4)OCO5)cc23)c1	i	0.54	i	-11*	-13*	-18	58%*	i	24%*	99*	i
NCCc1c(-c2ccccc2)n(-c2ccccc2)c2ccccc12	13*	-15*	i	i	-9.9*	-31	54%*	62%*	36%*	136*	i
